Data: publication PMC4002122 (Chemical Research in Toxicology, 2014)
Marks after values point to notes of the source that are not given here.

Key:
Assay type in all cases: in vitro ADME
UGT2B7 = target: T1, UGT2B7 (Homo sapiens, UniProt P16662); experiment: Screening of recombinant UGT2B7 for glucuronidation activity; conditions: 250 μM substrate, 5 μg protein, 60 min, 37 °C
T1 sequence (P16662 24-529): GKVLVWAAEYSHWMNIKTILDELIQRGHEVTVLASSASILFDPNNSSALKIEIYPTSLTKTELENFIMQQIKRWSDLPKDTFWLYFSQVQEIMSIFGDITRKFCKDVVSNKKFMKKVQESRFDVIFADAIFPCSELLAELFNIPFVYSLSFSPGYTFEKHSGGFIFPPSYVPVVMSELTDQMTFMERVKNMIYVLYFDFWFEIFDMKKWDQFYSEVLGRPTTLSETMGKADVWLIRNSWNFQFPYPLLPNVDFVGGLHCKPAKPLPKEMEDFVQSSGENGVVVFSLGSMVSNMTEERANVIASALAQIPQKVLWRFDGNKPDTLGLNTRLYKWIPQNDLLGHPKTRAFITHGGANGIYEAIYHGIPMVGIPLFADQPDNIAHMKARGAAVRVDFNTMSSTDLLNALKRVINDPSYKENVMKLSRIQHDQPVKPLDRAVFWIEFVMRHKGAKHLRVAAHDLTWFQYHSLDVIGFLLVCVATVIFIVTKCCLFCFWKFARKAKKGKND
How it was run: (§1)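 UGT1A1, 1A3, 1A4 and 1A6–1A10 were His-tagged and expressed in baculovirus-infected Sf9 cells; UGT2B4, 2B7, 2B15 and 2B17 were commercial membranes run per supplier protocol. 5 μg membrane protein with 250 μM substrate, 2 mM UDP-GlcUA, Tris–HCl pH 7.4, MgCl2, saccharolactone, 2% DMSO; 37 °C, 60 min; no-substrate controls. Products measured by HPLC-UV/vis; β-glucuronidase hydrolysis separated O- from carboxyl glucuronides.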

UGT2B17 = target: T2, UGT2B17 (Homo sapiens, UniProt O75795); experiment: Screening of recombinant UGT2B17 for glucuronidation activity; conditions: 250 μM substrate, 5 μg protein, 60 min, 37 °C
T2 sequence (O75795 24-530): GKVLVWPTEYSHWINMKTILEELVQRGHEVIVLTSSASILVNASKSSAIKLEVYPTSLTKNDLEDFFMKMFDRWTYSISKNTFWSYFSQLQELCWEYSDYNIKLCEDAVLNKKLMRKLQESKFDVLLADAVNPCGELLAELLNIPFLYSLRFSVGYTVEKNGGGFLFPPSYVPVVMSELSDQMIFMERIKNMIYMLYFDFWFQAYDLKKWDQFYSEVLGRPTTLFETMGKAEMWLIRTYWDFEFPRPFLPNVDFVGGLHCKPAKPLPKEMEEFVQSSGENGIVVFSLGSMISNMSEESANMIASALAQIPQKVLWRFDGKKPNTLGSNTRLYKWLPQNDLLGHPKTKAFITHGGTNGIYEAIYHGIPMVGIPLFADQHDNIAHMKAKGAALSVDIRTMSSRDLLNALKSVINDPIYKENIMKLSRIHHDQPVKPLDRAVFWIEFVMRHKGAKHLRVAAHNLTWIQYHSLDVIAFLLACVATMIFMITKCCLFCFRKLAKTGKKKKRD
How it was run: as §1

[1] = Glucuronidation by human intestinal microsomes; conditions: 0.25 mM substrate, 60 min
How it was run: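 Microsomes from individual human livers (10 donors), a pooled liver sample and hepatosomes, or from intestines (13 donors). Substrate dried from ethanol, redissolved in DMSO and sonicated. Incubated 37 °C, 60 min; ethanol stop, centrifuged. Glucuronides measured by reversed-phase HPLC-UV; nmol/mg/min, median and range.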

UGT1A1 = target: T3, UGT1A1 (Homo sapiens, UniProt P22309); experiment: Steady state kinetics of glucuronidation by recombinant UGT1A1
T3 sequence (P22309 26-533): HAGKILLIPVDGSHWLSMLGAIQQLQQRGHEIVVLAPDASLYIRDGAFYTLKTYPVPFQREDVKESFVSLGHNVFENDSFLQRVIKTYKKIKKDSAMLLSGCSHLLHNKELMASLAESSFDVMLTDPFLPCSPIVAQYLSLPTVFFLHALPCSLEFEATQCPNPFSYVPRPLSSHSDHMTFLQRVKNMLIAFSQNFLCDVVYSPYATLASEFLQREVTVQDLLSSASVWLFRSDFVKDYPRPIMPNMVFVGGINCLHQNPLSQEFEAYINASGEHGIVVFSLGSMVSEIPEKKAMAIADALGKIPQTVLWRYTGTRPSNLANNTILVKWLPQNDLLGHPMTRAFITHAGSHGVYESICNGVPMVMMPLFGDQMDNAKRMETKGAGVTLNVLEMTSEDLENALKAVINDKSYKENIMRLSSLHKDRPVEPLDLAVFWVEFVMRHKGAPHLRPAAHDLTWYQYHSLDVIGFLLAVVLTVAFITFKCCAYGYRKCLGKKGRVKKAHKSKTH

UGT1A8 = target: T4, UGT1A8 (Homo sapiens, UniProt Q9HAW9); experiment: Steady state kinetics of glucuronidation by recombinant UGT1A8
T4 sequence (Q9HAW9 26-530): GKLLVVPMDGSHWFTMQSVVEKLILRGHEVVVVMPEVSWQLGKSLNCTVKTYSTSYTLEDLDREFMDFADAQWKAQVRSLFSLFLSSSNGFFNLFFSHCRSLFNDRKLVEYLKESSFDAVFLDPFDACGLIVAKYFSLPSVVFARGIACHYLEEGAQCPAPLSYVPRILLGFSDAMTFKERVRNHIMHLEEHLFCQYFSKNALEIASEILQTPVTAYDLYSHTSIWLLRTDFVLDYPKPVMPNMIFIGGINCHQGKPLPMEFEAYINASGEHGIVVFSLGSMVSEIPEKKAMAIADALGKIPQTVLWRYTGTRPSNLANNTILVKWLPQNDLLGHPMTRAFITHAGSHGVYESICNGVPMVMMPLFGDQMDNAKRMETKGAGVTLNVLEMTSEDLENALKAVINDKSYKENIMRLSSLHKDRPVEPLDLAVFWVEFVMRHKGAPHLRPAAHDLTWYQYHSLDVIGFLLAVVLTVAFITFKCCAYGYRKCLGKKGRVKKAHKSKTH

In the case of `COc1cc(/C=C/c2cc([N+](=O)[O-])c(O)c([N+](=O)[O-])c2)cc(OC)c1` [DNR-1, (E)-4-(3,5-dimethoxystyryl)-2,6-dinitrophenol], the “glucuronidation activity (glucuronide formed)” value (UGT2B7) is reported as “No activity” and the “glucuronidation activity (glucuronide formed)” value (UGT2B17) is reported as “No activity”.

In the case of `COc1ccc(/C=C(/C(=O)O)c2cc(OC)c(OC)c(OC)c2)cc1O` [NI-12a, (E)-3-(3-hydroxy-4-methoxyphenyl)-2-(3,4,5-trimethoxyphenyl)acrylic acid], the glucuronidation activity ([1]; donors HI27, HI28, HI29, and HI54) is reported as “failed to display glucuronidation activity”, the metabolites produced ([1]; donors HI34, HI36, HI40, and HI41) is reported as “only one (the hydroxyl) metabolite” and the metabolites produced ([1]; remaining donors with activity) is reported as “two (hydroxyl and carboxyl) metabolites”. The NI-12a-COO-gluc formation (UGT1A1; COO-glucuronide) was “too low to be assessed”, the NI-12a-O-gluc formation (UGT1A1; O-glucuronide) was “not produced” and the NI-12a-COO-gluc formation (UGT1A8; COO-glucuronide) was “not produced”. For the same compound, the kinetic model (UGT1A8; NI-12a-O-gluc formation) was “uncompetitive substrate inhibition and USI” and the Ks (UGT1A8; NI-12a-O-gluc formation, USI model) was 950 ± 449 µM.

In the case of `COc1ccc(C=Cc2cc(OC)cc(OC)c2/C=N/O)cc1` [NI-ST-05, (E)-2,4-dimethoxy-6-(4-methoxystyryl)benzaldehyde oxime], the metabolites produced ([1]; all other donors (than HI27, HI29, HI30)) is reported as “one metabolite”, the glucuronidation activity ([1]; donors HI27, HI29, and HI30) is reported as “failed to display glucuronidation activity” and the kinetic model (UGT1A1; NI-ST-05–N–O-gluc formation, estimated based on an incomplete data set) is reported as “M–M ^b”. For the same compound, the Vmax (UGT1A1; NI-ST-05–N–O-gluc formation, estimated based on an incomplete data set, assuming M–M kinetics) was 0.21 ± 0.02 ^b nmol/mg/min, the “NI-ST-05–N–O-gluc formation” value (UGT1A8; N–O-glucuronide) was “not produced” and the “glucuronidation activity (glucuronide formed)” value (UGT2B7) was “inactive”. For the same compound, the “glucuronidation activity (glucuronide formed)” value (UGT2B17) was “inactive”.
